From ChEMBL document CHEMBL2034867, “S-Farnesyl-Thiopropionic Acid (FTPA) Triazoles as Potent Inhibitors of Isoprenylcysteine Carboxyl Methyltransferase” (ACS Med Chem Lett, 2012)
pIC50: −log10 of the molar value. Calls of active or inactive are those of the source. The calls are words filed in the database; no cut-off is given here.

Legend:
[1] = molecular target: T1, Protein-S-isoprenylcysteine O-methyltransferase (Homo sapiens, UniProt O60725); assay: Specific activity at ICMT at 10 uM relative to AFC
Method in brief: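 Single-point vapor diffusion assay at 10 μM inhibitor. Icmt specific activity is expressed as percent of the no-inhibitor AFC control.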

[2] = molecular target: T1, Protein-S-isoprenylcysteine O-methyltransferase; assay: Inhibition of ICMT in cell free system
MEF [3] = assay: Cytotoxicity against icmt-positive MEF cells after 5 days by MTT assay; format: functional, cell-based; details: Mus musculus, 120 h
Method in brief: (§1)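 MEFs from Icmt+/+ or Icmt–/– animals were seeded at 1000 cells/well in DMEM with 10% FBS for 24 h. Medium was then changed to DMEM with 5% FBS containing compound at various concentrations, or 0.1% DMSO. After 5 days, MTT (5 mg/mL) was added for 4 h at 37 °C. Medium was removed, formazan dissolved in DMSO, and absorbance read at 590 nm.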

[4] = molecular target: T1, Protein-S-isoprenylcysteine O-methyltransferase; assay: Inhibition of Icmt-mediated GFP-K-Ras membrane localization in human Jurkat T cells at 10 uM after 24 hrs by fluorescent microscopic analysis; format: cell-based
Method in brief: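 Jurkat T cells (E6.1) were transfected with GFP-K-Ras and treated for 24 h with compound, vehicle, or 25 μM simvastatin. Cells were placed on poly-L-lysine-coated coverslips (100 μg/mL) and fixed in 3.7% formaldehyde for 10 min. GFP localization was scored by fluorescence microscopy in random fields of 100 cells as normal membrane, partial mislocalization or complete mislocalization.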

MEF [5] = assay: Cytotoxicity against icmt-double mutant MEF cells after 5 days by MTT assay; format: cell-based; details: Mus musculus, 120 h; method in brief: as §1
[6] = Cytotoxicity against human PA-TU-8902 cells after 5 days by MTT assay; format: functional, cell-based; details: PaTu 8902, 120 h

T1 sequence (O60725 whole entry, the tested form may be a part): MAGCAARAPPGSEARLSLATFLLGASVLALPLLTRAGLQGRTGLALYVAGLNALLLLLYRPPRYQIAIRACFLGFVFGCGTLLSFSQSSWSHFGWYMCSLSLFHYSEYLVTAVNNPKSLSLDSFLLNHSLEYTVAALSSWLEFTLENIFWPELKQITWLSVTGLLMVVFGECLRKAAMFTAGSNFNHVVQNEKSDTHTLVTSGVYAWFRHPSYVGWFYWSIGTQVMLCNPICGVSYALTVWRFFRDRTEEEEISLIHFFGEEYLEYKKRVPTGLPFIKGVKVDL

Structure (SMILES) | Activity [1] [%] | further results
C/C(=C\CSCCC(=O)O)CCn1cc(COc2ccc(-c3ccccc3)cc2)nn1 | 75 | 
COC(=O)CCSC/C=C(\C)CCn1cc(CC/C=C(\C)CCC=C(C)C)nn1 | 59 | 
COC(=O)CCSC/C=C(\C)CCn1cc(-c2ccc(OC)cc2)nn1 | 91 | 
C/C(=C\CSCCC(=O)O)CCn1cc(CCc2ccc(-c3cccc(C#N)c3)cc2)nn1 | 74 | 
COC(=O)CCSC/C=C(\C)CCn1cc(-c2ccsc2)nn1 | 82 | 
COC(=O)CCSC/C=C(\C)CCn1cc(CCc2ccc(-c3cccs3)cc2)nn1 | 57 | 
C/C(=C\CSCCC(=O)O)CCn1cc(CCc2ccc(-c3ccc(F)cc3)cc2)nn1 | 42 | 
COC(=O)CCSC/C=C(\C)CCn1cc(CCOC2CCCCO2)nn1 (centres undefined) | 80 | 
COC(=O)CCSC/C=C(\C)CCn1cc(CCc2ccccc2-c2ccccc2)nn1 | 74 | 
C/C(=C\CSCCC(=O)O)CCn1cc(CCc2ccc(-c3cccs3)cc2)nn1 | 63 | 
C/C(=C\CSCCC(=O)O)CCn1cc(CCc2ccc(-c3ccccc3)cc2)nn1 | 43 | 
COC(=O)CCSC/C=C(\C)CCn1cc(CCc2ccccc2)nn1 | 69 | pIC50 [2]: 4.39
COC(=O)CCSC/C=C(\C)CCn1cc(-c2ccc(C(C)(C)C)cc2)nn1 | 84 | 
COC(=O)CCSC/C=C(\C)CCn1cc(Cc2ccccc2)nn1 | 80 | 
COC(=O)CCSC/C=C(\C)CCn1cc(CCC(C)C)nn1 | 77 | 
CCCCCc1cn(CC/C(C)=C/CSCCC(=O)OC)nn1 | 76 | 
CC(C)=CCC/C(C)=C/CC/C(C)=C/Cc1cn(CCCC(=O)O)nn1 | 83 | 
COC(=O)CCSC/C=C(\C)CCn1cc(CCc2ccc(-c3ccc(-c4ccccc4)cc3)cc2)nn1 | 79 | 
COC(=O)CCSC/C=C(\C)CCn1cc(COc2ccccc2)nn1 | 89 | 
COC(=O)CCSC/C=C(\C)CCn1cc(CCc2ccc(-c3ccccc3)cc2)nn1 | 14 | pIC50 (MEF [3]): 4.48; inhibition [4]: Active; pIC50 (MEF [5]): < 4.00; pIC50 [6]: 5.10; pIC50 [2]: 6.10
C/C(=C\CSCCC(=O)O)CCn1cc(-c2ccccc2)nn1 | 88 | 
CC(C)=CCC/C(C)=C/CC/C(C)=C/CSc1ccccc1C(=O)O [SALIRASIB] |  | pIC50 [2]: 4.59
C/C(=C\CSCCC(=O)O)CCn1cc(CCc2ccccc2)nn1 | 75 | 
C/C(=C\CSCCC(=O)O)CCn1cc(Cc2ccccc2)nn1 | 82 | 

Structure (SMILES) | Activity [1] [%] | further results
CCCCCc1cn(CC/C(C)=C/CSCCC(=O)O)nn1 | 77 | 
CC(C)=CCC/C(C)=C/CC/C(C)=C/Cc1cn(CC(=O)O)nn1 | 65 | 
C/C(=C\CSCCC(=O)O)CCn1cc(-c2ccc(C(C)(C)C)cc2)nn1 | 88 | 
CC(C)=CCC/C(C)=C/CCc1cn(CCC(=O)O)nn1 | 75 | 
CC(C)=CCC/C(C)=C/CC/C(C)=C/Cc1cn(CCCCC(=O)O)nn1 | 73 | 
COC(=O)CCSC/C=C(\C)CCn1cc(CCc2ccc(-c3ccc(F)cc3)cc2)nn1 | 28 | 
CCCCCCCCCCc1cn(CC/C(C)=C/CSCCC(=O)OC)nn1 | 67 | 
C/C(=C\CSCCC(=O)O)CCn1cc(CCC(C)C)nn1 | 72 | 
C/C(=C\CSCCC(=O)O)CCn1cc(CCOC2CCCCO2)nn1 (centres undefined) | 90 | pIC50 [2]: < 4.00
COC(=O)CCSC/C=C(\C)CCn1cc(COc2ccc(-c3ccccc3)cc2)nn1 | 67 | 
C/C(=C\CSCCC(=O)O)CCn1cc(-c2cccc3ccccc23)nn1 | 77 | 
CC(C)=CC/C(=C\CSC[C@H](NC(=O)c1ccccc1Oc1ccccc1)C(=O)O)CCc1ccc(-c2ccccc2)cc1 |  | pIC50 [2]: 5.60
CC(C)=CCC/C(C)=C/CCc1cn(CCCC(=O)O)nn1 | 90 | 
C/C(=C\CSCCC(=O)O)CCn1cc(CCc2cccc(-c3ccccc3)c2)nn1 | 74 | 
COC(=O)CCSC/C=C(\C)CCn1cc(CCc2ccc(-c3cccc(C#N)c3)cc2)nn1 | 30 | 
COC(=O)CCSC/C=C(\C)CCn1cc(-c2ccccc2)nn1 | 89 | 
COc1ccc(-c2cn(CC/C(C)=C/CSCCC(=O)O)nn2)cc1 | 87 | 
C/C(=C\CSCCC(=O)O)CCn1cc(COc2ccccc2)nn1 | 89 | 
COC(=O)CCSC/C=C(\C)CCn1cc(CCc2cccc(-c3ccccc3)c2)nn1 | 65 | pIC50 (MEF [3]): 4.26; pIC50 (MEF [5]): < 4.00; pIC50 [2]: 4.54
COC(=O)CCSC/C=C(\C)CCn1cc(-c2cccc3ccccc23)nn1 | 82 | pIC50 (MEF [3]): 4.02; pIC50 (MEF [5]): < 4.00
CC(C)=CCC/C(C)=C/CC/C(C)=C/Cc1cn(CCC(=O)O)nn1 | 53 | 
C/C(=C\CSCCC(=O)O)CCn1cc(-c2ccsc2)nn1 | 80 | 
CC(C)=CCC/C(C)=C/CC/C(C)=C/CCc1cn(CCC(=O)O)nn1 | 69 | 
